Laboratory results as given in paper PMC5836871 (Journal of Clinical Pharmacology, 2017).
Values joined by “and” are separate entries in the source; they are usually repeats but may differ in a detail not shown here. Equal entries are not always repeated. Where two headings read alike, the source gives them in different places. Marks after values point to notes of the source that are not given here.

Legend:
[1] = format: in vivo, human; conditions: for AUC0–∞ of metabolite, gMean (gCV%) / Cmax of metabolite, gMean (gCV%) / t1/2, gMean (gCV%) / fe0–72 (fraction excreted unchanged in urine), gMean (gCV%): single oral nintedanib 100 mg
Method in brief: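 Single oral 100 mg dose of test compound as soft-gelatin capsule, fed. Adults 18–79 y, BMI 18.5–34 kg/m2: Child-Pugh A (score 5–6) or B (7–9) hepatic impairment, plus matched healthy controls. Plasma sampled to day 8 for parent and metabolites. AUC0–∞, Cmax and AUC0–tz compared by log-scale ANOVA (hepatic status fixed, matched pair random); other parameters descriptive.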

[2] = format: in vitro ADME, human; conditions: for Protein-bound fraction, mean ± SD: plasma spiked with 100 ng/mL 14C-labeled compound
Method in brief: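 Predose plasma from Child-Pugh A, Child-Pugh B and matched healthy subjects was spiked ex vivo with 100 ng/mL [14C]-labelled test compound or its [14C]-labelled metabolite. Binding was measured in vitro by equilibrium dialysis, with radioactivity quantified by liquid scintillation counting. The protein-bound fraction is reported as the group mean ± SD.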

Safety and tolerability = format: in vivo, human
Method in brief: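 Open-label, parallel-group, matched-group phase 1 study in adults aged 18–79 with BMI 18.5–34 kg/m2 (Child-Pugh A, Child-Pugh B, and healthy subjects matched by age, weight, race, smoking and sex). Each subject took one oral soft-gelatin capsule with 240 mL water, fed. AEs were recorded from dosing to the end of the 28-day follow-up and coded by MedDRA v17.1. Relatedness was judged by the investigator.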

P‐glycoprotein = conditions: cited from earlier work
[3] = ref BI, data on file, cited from earlier work
[4] = cited from earlier work
[5] = Child-Pugh A subjects vs healthy subjects
[6] = Child-Pugh A, Child-Pugh B, healthy subjects
[7] = Child-Pugh B subjects vs healthy subjects
[8] = Child-Pugh A matched healthy subjects (n = 8)
[9] = Child-Pugh B matched healthy subjects (n = 8)
[10] = Child-Pugh A vs matched healthy subjects
[11] = Child-Pugh B vs matched healthy subjects
[12] = single 100 mg dose, Child-Pugh A (n = 8)
[13] = single 100 mg dose, Child-Pugh B (n = 8)
[14] = single 100 mg dose, Healthy (n = 17)

For `CN1CCN(CC(=O)N(C)c2ccc(N/C(=C3\C(=O)Nc4cc(C(=O)O[C@@H]5O[C@H](C(=O)O)[C@@H](O)[C@H](O)[C@H]5O)ccc43)c3ccccc3)cc2)CC1` [BIBF 1202 glucuronide], the “AUC0–∞, fold higher than in healthy subjects” value (shortened to “AUC0–∞, fold higher than”) [1, 5] was about 1.5 fold, the “Cmax, comparison across groups” value [1, 6] was “comparable across groups” and the “AUC0–∞, fold higher than” value [1, 7] was about 3.5 fold. The “AUC0–∞ of metabolite, gMean (gCV%)” value ([1]; Child-Pugh A (n = 8)) was 1040 (95.9) ng∙h/mL, the “Cmax of metabolite, gMean (gCV%)” value ([1]; Child-Pugh A (n = 8)) was 15.1 (113) ng/mL and the “t1/2, gMean (gCV%)” value ([1]; Child-Pugh A (n = 8)) was 41.1 (45.5) h. For the same compound, the “AUC0–∞ of metabolite, gMean (gCV%)” value [1, 8] was 657 (66.8) ng∙h/mL, the “Cmax of metabolite, gMean (gCV%)” value [1, 8] was 11.4 (62.0) ng/mL and the “t1/2, gMean (gCV%)” value [1, 8] was 31.9 (34.1) h. For the same compound, the “AUC0–∞ of metabolite, gMean (gCV%)” value ([1]; Child-Pugh B (n = 8)) was 2650 (285) ng∙h/mL, the “Cmax of metabolite, gMean (gCV%)” value ([1]; Child-Pugh B (n = 8)) was 19.6 (201) ng/mL and the “t1/2, gMean (gCV%)” value ([1]; Child-Pugh B (n = 8)) was 57.4 (114) h. For the same compound, the “AUC0–∞ of metabolite, gMean (gCV%)” value [1, 9] was 761 (69.1) ng∙h/mL, the “Cmax of metabolite, gMean (gCV%)” value [1, 9] was 12.7 (76.2) ng/mL and the “t1/2, gMean (gCV%)” value [1, 9] was 28.3 (21.9) h.

In the case of `CN1CCN(CC(=O)N(C)c2ccc(N/C(=C3\C(=O)Nc4cc(C(=O)O)ccc43)c3ccccc3)cc2)CC1` [BIBF 1202], the “Exposure, fold higher than in healthy subjects” value (from here on “Exposure, fold higher than”) [1, 5] was about 2 fold, the “AUC0–∞, fold higher than” value [1, 7] was about 17 fold and the “Cmax, fold higher than in healthy subjects” value [1, 7] was 9 fold. For the same compound, the “AUC0–∞ of metabolite, gMean (gCV%)” value ([1]; Child-Pugh A (n = 8)) was 216 (81.8) ng∙h/mL, the “Cmax of metabolite, gMean (gCV%)” value ([1]; Child-Pugh A (n = 8)) was 17.4 (47.1) ng/mL and the “t1/2, gMean (gCV%)” value ([1]; Child-Pugh A (n = 8)) was 39.1 (53.8) h. The “AUC0–∞ of metabolite, gMean (gCV%)” value [1, 8] was 86.8 (48.8) ng∙h/mL, the “Cmax of metabolite, gMean (gCV%)” value [1, 8] was 7.55 (56.2) ng/mL and the “t1/2, gMean (gCV%)” value [1, 8] was 24.7 (65.1) h. For the same compound, the “AUC0–∞ of metabolite, gMean (gCV%)” value ([1]; Child-Pugh B (n = 8)) was 1190 (86.4) ng∙h/mL, the “Cmax of metabolite, gMean (gCV%)” value ([1]; Child-Pugh B (n = 8)) was 60.7 (75.2) ng/mL and the “t1/2, gMean (gCV%)” value ([1]; Child-Pugh B (n = 8)) was 46.9 (16.6) h. The “AUC0–∞ of metabolite, gMean (gCV%)” value [1, 9] was 70.4 (38.7) ng∙h/mL, the “Cmax of metabolite, gMean (gCV%)” value [1, 9] was 6.47 (57.5) ng/mL and the “t1/2, gMean (gCV%)” value [1, 9] was 23.6 (50.1) h. The “Protein-bound fraction, mean ± SD” value ([2]; Child-Pugh A (n = 8)) was 81.2 ± 3.6%, the “Protein-bound fraction, mean ± SD” value ([2]; Child-Pugh B (n = 8)) was 82.4 ± 5.5% and the “Protein-bound fraction, mean ± SD” value ([2]; Healthy (n = 17)) was 85.0 ± 3.0%.

For `COC(=O)c1ccc2c(c1)NC(=O)/C2=C(\Nc1ccc(N(C)C(=O)CN2CCN(C)CC2)cc1)c1ccccc1` [Nintedanib], the “Exposure, fold higher than” value [1, 5] was about 2 fold, the “AUC0–tz, adjusted gMean ratio” value [1, 10] was 216.8% and the “AUC0–∞, adjusted gMean ratio” value [1, 10] was 215.4%. The “Cmax, adjusted gMean ratio” value [1, 10] was 221.8%, the “Renal clearance, comparison across groups” value [1, 6] was “comparable across groups” and the “Exposure, fold higher than” value [1, 7] was about 8 fold. For the same compound, the “AUC0–tz, adjusted gMean ratio” value [1, 11] was 870.7%, the “AUC0–∞, adjusted gMean ratio” value [1, 11] was 867.1% and the “Cmax, adjusted gMean ratio” value [1, 11] was 761.0%. The “Time at which Cmax was reached, range” value ([1]; individual range across all groups) was 1 to 8 h, the “Median time at which Cmax was reached” value ([1]; medians across Child-Pugh A, Child-Pugh B and healthy subjects) was 3 to 4 h and the “fe0–72 (fraction excreted unchanged in urine), gMean (gCV%)” value ([1]; Child-Pugh A (n = 8)) was 0.204 (96.2) %. For the same compound, the “fe0–72 (fraction excreted unchanged in urine), gMean (gCV%)” value [1, 8] was 0.102 (37.9) %, the “fe0–72 (fraction excreted unchanged in urine), gMean (gCV%)” value ([1]; Child-Pugh B (n = 7)) was 0.543 (31.7)^b % and the “fe0–72 (fraction excreted unchanged in urine), gMean (gCV%)” value [1, 9] was 0.0945 (28.7) %. For the same compound, the Protein-bound fraction ([2]; across the groups) was over 99%, the “Severe or serious AEs” value (Safety and tolerability; all groups, single 100 mg dose) was “No severe or serious AEs were reported” and the Tolerability (Safety and tolerability; all groups, single dose of 100 mg) was “well tolerated”. The Diarrhea (Safety and tolerability; [12]) was 0 n (%), the Headache (Safety and tolerability; [12]) was 0 n (%) and the Nausea (Safety and tolerability; [12]) was 0 n (%). For the same compound, the Pruritus (Safety and tolerability; [12]) was 0 n (%), the Skin irritation (Safety and tolerability; [12]) was 0 n (%) and the Vomiting (Safety and tolerability; [12]) was 0 n (%). The Diarrhea (Safety and tolerability; [13]) was 1 (12.5) n (%), the Headache (Safety and tolerability; [13]) was 0 n (%) and the Nausea (Safety and tolerability; [13]) was 1 (12.5) n (%). The Pruritus (Safety and tolerability; [13]) was 1 (12.5) n (%), the Skin irritation (Safety and tolerability; [13]) was 1 (12.5) n (%) and the “Subjects with any AE” value (Safety and tolerability; [13]) was 3 n (%) and 3 (37.5) n (%). For the same compound, the Vomiting (Safety and tolerability; [13]) was 0 n (%), the Diarrhea (Safety and tolerability; [14]) was 0 n (%) and the Headache (Safety and tolerability; [14]) was 1 (5.9) n (%). The Nausea (Safety and tolerability; [14]) was 2 (11.8) n (%), the Pruritus (Safety and tolerability; [14]) was 0 n (%) and the Skin irritation (Safety and tolerability; [14]) was 0 n (%). The “Subjects with any AE” value (Safety and tolerability; [14]) was 3 n (%) and 3 (17.6) n (%), the Vomiting (Safety and tolerability; [14]) was 1 (5.9) n (%) and the P-glycoprotein substrate (P‐glycoprotein) was “substrate of P‐glycoprotein”. For the same compound, the “Time to maximum plasma concentrations” value ([3]; Asian (n = 39) and European (n = 32) patients with impaired hepatic function and advanced HCC) was 2 to 3 h, the “Exposure, fold higher in group II compared with group I” value ([3]; group II: ALT or AST >2 to ≤5 × ULN or Child-Pugh score 7, group I: ALT and AST ≤ 2 × ULN and Child-Pugh score 5–6) was about 2 fold and the “Time of absorption (delay by food)” value ([4]; after food intake) was about 4 h. For the same compound, the Terminal half-life [4] was 10 to 15 h, the “Time of absorption (delay by food)” value ([4]; fasted conditions) was “approximately 2 hours” and the “Exposure increase when administered after food intake” value ([4]; fed vs fasted) was “approximately 20%”. For the same compound, the Total body clearance ([4]; healthy subjects) was 1390 mL/min, the “Elimination through biliary/fecal excretion” value ([4]; in vivo) was over 90% and the Absolute bioavailability ([4]; nintedanib 100 mg in healthy volunteers) was “approximately 5%”. For the same compound, the “Time to steady state” value ([4]; of dosing) was at most 7 days and the “Time to maximum plasma concentration” value ([4]; oral administration) was 2 to 4 h.
